Measurements from ChEMBL document CHEMBL1142170, “Mechanism of activation of beta-D-2'-deoxy-2'-fluoro-2'-c-methylcytidine and inhibition of hepatitis C virus NS5B RNA polymerase” (Antimicrob Agents Chemother, 2007).
Active and inactive are the calls of the source. No cut-off for these calls is given here.

How the values were obtained:
Hepacivirus hominis [1] = assay: Ratio of Kcat to Km for HCV NS5B RNA polymerase S282T mutant
Method in brief: (§1)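 Steady-state assay with purified 21-aa C-terminally truncated HCV NS5B (S282T) on minus-IRES RNA template. Conditions: 50 mM HEPES pH 7.5, 1 mM MgCl2, 0.75 mM MnCl2, 2 mM DTT, [α-32P]UTP tracer, 27°C. One NTP varied, other three held at saturating levels. Rates came from product time courses; products were dot-blotted on Hybond N+ and counted by scintillation.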

Hepacivirus hominis [2] = assay: Ratio of Kcat to Km for HCV NS5B RNA polymerase
Method in brief: (§2)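 Recombinant C-terminal 21-aa truncated HCV NS5B on minus IRES RNA template, 50 mM HEPES pH 7.5, 1 mM MgCl2, 0.75 mM MnCl2, 2 mM DTT, [α-32P]UTP, 27°C. One NTP varied, other three fixed at saturating levels. Aliquots quenched with EDTA/NaCl/citrate, product retained on Hybond N+ membrane, counted by scintillation. Rates from time-course slopes, fit for steady-state parameters.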

Hepacivirus hominis [3] = assay: Activity of HCV NS5B RNA polymerase assessed as incorporation of 32P-UMP into RNA; method in brief: as §2
[4] = target: T1, Uridine-cytidine kinase 1 (Homo sapiens) (UniProt Q9HA47); assay: Ratio of Kcat to Km for UCK1 activity expressed in Huh7 cells; type: cell-based; details: Huh-7
T1 sequence (whole entry): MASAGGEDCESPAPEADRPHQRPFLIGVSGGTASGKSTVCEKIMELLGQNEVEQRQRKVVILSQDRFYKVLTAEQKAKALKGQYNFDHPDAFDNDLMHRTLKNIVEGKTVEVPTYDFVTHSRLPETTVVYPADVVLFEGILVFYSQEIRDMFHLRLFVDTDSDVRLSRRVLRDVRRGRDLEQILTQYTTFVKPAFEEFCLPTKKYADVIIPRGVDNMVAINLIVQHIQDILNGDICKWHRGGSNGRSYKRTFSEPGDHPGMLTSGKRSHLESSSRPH
Method in brief: (§3)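 His-tagged human UCK-1 cloned from Huh-7 cells, assayed at 25°C by pyruvate kinase/lactate dehydrogenase coupling, NADH oxidation at 340 nm. Buffer 64 mM Tris-HCl pH 7.5, 1 mM ATP, Mg2+, phosphoenolpyruvate. Enzyme 41 nM, or 410 nM for 2′-C-methyl cytidines. Substrate concentration varied. Steady-state parameters reported as mean ± SD.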

[5] = target: T1, Uridine-cytidine kinase 1 (Homo sapiens); assay: Activity of human UCK1 expressed in Huh7 cells assessed as phosphorylation by coupled enzyme assay; type: cell-based; details: Huh-7; method in brief: as §3
[6] = target: T1, Uridine-cytidine kinase 1 (Homo sapiens); assay: Activity of human UCK1 expressed in Huh7 cells assessed as phosphorylation up to 1 mM by coupled enzyme assay; type: cell-based; details: Huh-7; method in brief: as §3
[7] = target: T1, Uridine-cytidine kinase 1 (Homo sapiens); assay: Ratio of Kcat to Km for UCK1 activity expressed in Huh7 cells up to 1 mM; type: cell-based; details: Huh-7; method in brief: as §3
HepG2 [8] = assay: Ratio of Kcat to Km for NDPK activity expressed in HepG2 cells; type: cell-based; details: Homo sapiens
Method in brief: (§4)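 Human NDPK cloned from HepG2 cells, 216 nM, 37°C, with 1 mM ATP in Tris-HCl pH 7.5 coupled to pyruvate kinase/lactate dehydrogenase. NADH oxidation read at 340 nm. Diphosphate substrate concentration varied, Km and kcat as mean ± SD.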

HepG2 [9] = assay: Activity of human NDPK expressed in HepG2 cells assessed as phosphorylation by coupled enzyme assay; type: cell-based; method in brief: as §4
Hepacivirus hominis [10] = assay: Inhibition of HCV NS5B RNA polymerase S282T mutant assessed as incorporation of 32P-UMP into RNA
Method in brief: (§5)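 Purified 21-aa C-terminally truncated NS5B (S282T; wild type for comparison) on minus-IRES template, run in 50 mM HEPES pH 7.5 with 1 mM MgCl2, 0.75 mM MnCl2, 2 mM DTT and [α-32P]UTP at 27°C. Natural substrate and inhibitor were both varied against fixed remaining NTPs (UTP 10 μM, others 100 μM). Product was membrane-captured and counted. Ki was obtained by fitting a competitive inhibition equation.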

Hepacivirus hominis [11] = assay: Inhibition of HCV NS5B RNA polymerase assessed as incorporation of 32P-UMP into RNA
Method in brief: (§6)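 Steady-state Ki against truncated NS5B (wild-type and S282T) on minus IRES template, 27°C, HEPES pH 7.5 with Mg2+/Mn2+/DTT and [α-32P]UTP. For ATP analog, UTP 10, GTP and CTP 100 μM, ATP and inhibitor varied. For CTP analogs, UTP 10, ATP and GTP 100 μM, CTP and inhibitor varied. Membrane-bound product counted, rates fit to competitive inhibition.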

Hepacivirus hominis [12] = assay: Ratio of Ki to Km for HCV NS5B RNA polymerase; method in brief: as §6
[13] = system: RNA-directed RNA polymerase (Hepacivirus hominis), O39930 [S282T]; assay: Ratio of Ki to Km for HCV NS5B RNA polymerase S282T mutant; method in brief: as §5
Hepacivirus hominis [14] = assay: Ratio of Ki/Km of HCV NS5B RNA polymerase S282T mutant to Ki/Km of HCV NS5B RNA polymerase; method in brief: as §5
[15] = target: T1, Uridine-cytidine kinase 1 (Homo sapiens); assay: Activity of human UCK1 expressed in Huh7 cells assessed as phosphorylation up to 3 mM by coupled enzyme assay; type: cell-based; details: Huh-7; method in brief: as §3
[16] = target: T1, Uridine-cytidine kinase 1 (Homo sapiens); assay: Ratio of Kcat to Km for UCK1 activity expressed in Huh7 cells up to 3 mM; type: cell-based; details: Huh-7; method in brief: as §3
[17] = system: Nc1ccn([C@@H]2O[C@H](COP(=O)(O)OP(=O)(O)OP(=O)(O)O)[C@@H](O)[C@H]2O)c(=O)n1; assay: (§7) Activity of HCV NS5B RNA polymerase S282T assessed as incorporation of 32P-UMP into RNA; details: Hepacivirus hominis; method in brief: as §1
[18] = system: Nc1nc2c(c(=O)[nH]1)NCN2[C@@H]1O[C@H](COP(=O)(O)OP(=O)(O)OP(=O)(O)O)[C@@H](O)[C@H]1O; assay: as §7; details: Hepacivirus hominis; method in brief: as §1
[19] = system: Nc1ncnc2c1ncn2[C@@H]1O[C@H](COP(=O)(O)OP(=O)(O)OP(=O)(O)O)[C@@H](O)[C@H]1O; assay: as §7; details: Hepacivirus hominis; method in brief: as §1
[20] = system: O=c1ccn([C@@H]2O[C@H](COP(=O)(O)OP(=O)(O)OP(=O)(O)O)[C@@H](O)[C@H]2O)c(=O)[nH]1; assay: as §7; details: Hepacivirus hominis; method in brief: as §1
[21] = system: C[C@@H]1[C@H](O)[C@@H](CO)O[C@H]1n1ccc(N)nc1=O; details: Homo sapiens; HepG2
[22] = system: C[C@@]1(F)[C@H](O)[C@@H](CO)O[C@H]1n1ccc(N)nc1=O; details: Homo sapiens; HepG2
[23] = system: C[C@@]1(O)[C@H](O)[C@@H](CO)O[C@H]1n1ccc(N)nc1=O; details: Homo sapiens; HepG2
[24] = system: Nc1ccn([C@@H]2O[C@H](CO)[C@@H](O)C2(F)F)c(=O)n1; details: Homo sapiens; HepG2
[25] = system: Nc1ccn([C@@H]2O[C@H](CO)[C@@H](O)[C@H]2F)c(=O)n1; details: Homo sapiens; HepG2
[26] = system: C[C@@H]1[C@H](O)[C@@H](CO)O[C@H]1n1ccc(N)nc1=O; details: Homo sapiens; HepG2; remark: listed apart in the source
[27] = system: C[C@@]1(F)[C@H](O)[C@@H](CO)O[C@H]1n1ccc(N)nc1=O; details: Homo sapiens; HepG2; remark: listed apart in the source
[28] = system: C[C@@]1(O)[C@H](O)[C@@H](CO)O[C@H]1n1ccc(N)nc1=O; details: Homo sapiens; HepG2; remark: listed apart in the source
[29] = system: Nc1ccn([C@@H]2O[C@H](CO)[C@@H](O)C2(F)F)c(=O)n1; details: Homo sapiens; HepG2; remark: listed apart in the source
[30] = system: Nc1ccn([C@@H]2O[C@H](CO)[C@@H](O)[C@H]2F)c(=O)n1; details: Homo sapiens; HepG2; remark: listed apart in the source

Deoxycytidine kinase (Homo sapiens), P27707, sequence (P27707 whole entry): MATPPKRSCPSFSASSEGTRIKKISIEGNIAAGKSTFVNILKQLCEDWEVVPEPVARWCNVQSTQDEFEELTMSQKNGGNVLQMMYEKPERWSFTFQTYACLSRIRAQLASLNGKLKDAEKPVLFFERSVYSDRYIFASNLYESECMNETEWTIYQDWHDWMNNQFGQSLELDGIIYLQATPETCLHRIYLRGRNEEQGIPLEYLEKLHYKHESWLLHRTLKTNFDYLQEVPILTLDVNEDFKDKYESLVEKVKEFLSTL

## O=c1ccn([C@@H]2O[C@H](COP(=O)(O)OP(=O)(O)OP(=O)(O)O)[C@@H](O)[C@H]2O)c(=O)[nH]1
Hepacivirus hominis [1]
  kcat/Km: 11.5 M⁻¹ s⁻¹
Hepacivirus hominis [2]
  kcat/Km: 53.3 M⁻¹ s⁻¹
Hepacivirus hominis [3]
  Km: 0.4 µM
  kcat: 2.13e-05 s⁻¹

## Nc1ccn([C@H]2C[C@H](O)[C@@H](CO)O2)c(=O)n1
[4]
  Activity: inactive
[5]
  Activity: inactive
[6]
  Activity: inactive
[7]
  Activity: inactive

## C[C@@]1(O)[C@H](O)[C@@H](CO)O[C@H]1n1ccc(N)nc1=O
[4]
  Activity: inactive
[5]
  Activity: inactive

## Nc1ccn([C@@H]2O[C@H](COP(=O)(O)OP(=O)(O)O)[C@@H](O)[C@H]2O)c(=O)n1
HepG2 [8]
  kcat/Km: 600000 M⁻¹ s⁻¹
HepG2 [9]
  Km: 307 µM
  kcat: 183 s⁻¹

## C[C@@]1(F)[C@H](O)[C@@H](COP(=O)(O)OP(=O)(O)O)O[C@H]1n1ccc(N)nc1=O
HepG2 [8]
  kcat/Km: 15000 M⁻¹ s⁻¹
HepG2 [9]
  Km: 1380 µM
  kcat: 21 s⁻¹

## C[C@@]1(O)[C@H](O)[C@@H](COP(=O)(O)OP(=O)(O)OP(=O)(O)O)O[C@H]1n1ccc(N)nc1=O
Hepacivirus hominis [10]
  Km: 2.7 µM
Hepacivirus hominis [11]
  Km: 13.7 µM
Hepacivirus hominis [12]
  Ki/Km: 0.12
[13]
  Ki/Km: 1.4
Hepacivirus hominis [14]
  Ratio: 12

## Nc1ccn([C@@H]2O[C@H](COP(=O)(O)OP(=O)(O)OP(=O)(O)O)[C@@H](O)[C@H]2O)c(=O)n1
Hepacivirus hominis [1]
  kcat/Km: 1.32 M⁻¹ s⁻¹
Hepacivirus hominis [2]
  kcat/Km: 1.83 M⁻¹ s⁻¹
Hepacivirus hominis [3]
  Km: 13.7 µM
  kcat: 2.53e-05 s⁻¹

## C[C@@]1(F)[C@H](O)[C@@H](CO)O[C@H]1n1ccc(N)nc1=O
[4]
  Activity: inactive
[5]
  Activity: inactive
[15]
  Activity: inactive
[16]
  Activity: inactive

## Nc1ncnc2c1ncn2[C@@H]1O[C@H](COP(=O)(O)OP(=O)(O)OP(=O)(O)O)[C@@H](O)[C@H]1O
Hepacivirus hominis [1]
  kcat/Km: 10.7 M⁻¹ s⁻¹
Hepacivirus hominis [2]
  kcat/Km: 12.3 M⁻¹ s⁻¹
Hepacivirus hominis [3]
  Km: 2.7 µM
  kcat: 3.33e-05 s⁻¹

## C[C@@]1(O)[C@H](O)[C@@H](COP(=O)(O)OP(=O)(O)OP(=O)(O)O)O[C@H]1n1cnc2c(N)ncnc21
Hepacivirus hominis [10]
  Km: 0.26 µM
Hepacivirus hominis [11]
  Km: 2.7 µM
Hepacivirus hominis [12]
  Ki/Km: 0.56
[13]
  Ki/Km: 84
Hepacivirus hominis [14]
  Ratio: 150

## RNA-directed RNA polymerase (Hepacivirus hominis), O39930 S282T
[17]
  Km: 2.7 µM
  kcat: 0.000214 s⁻¹
[18]
  Km: 5 µM
  kcat: 0.000198 s⁻¹
[19]
  Km: 0.26 µM
  kcat: 0.000167 s⁻¹
[20]
  Km: 0.18 µM
  kcat: 0.000125 s⁻¹

## C[C@@]1(F)[C@H](O)[C@@H](COP(=O)(O)OP(=O)(O)OP(=O)(O)O)O[C@H]1n1ccc(N)nc1=O
Hepacivirus hominis [10]
  Km: 2.7 µM
Hepacivirus hominis [11]
  Km: 13.7 µM
Hepacivirus hominis [12]
  Ki/Km: 0.31
[13]
  Ki/Km: 0.93
Hepacivirus hominis [14]
  Ratio: 3

## Deoxycytidine kinase (Homo sapiens), P27707
[21]
  kcat/Km: 1000 M⁻¹ s⁻¹
[22]
  kcat/Km: 190 M⁻¹ s⁻¹
[23]
  kcat/Km: 12 M⁻¹ s⁻¹
[24]
  kcat/Km: 27000 M⁻¹ s⁻¹
[25]
  kcat/Km: 11000 M⁻¹ s⁻¹
[26]
  Km: 46.2 µM
  kcat: 0.048 s⁻¹
[27]
  Km: 81.2 µM
  kcat: 0.016 s⁻¹
[28]
  Km: 914 µM
  kcat: 0.011 s⁻¹
[29]
  Km: 1.4 µM
  kcat: 0.038 s⁻¹
[30]
  Km: 4.7 µM
  kcat: 0.05 s⁻¹
